Measurements taken from ChEMBL document CHEMBL4346709, “Design and Optimization Leading to an Orally Active TTK Protein Kinase Inhibitor with Robust Single Agent Efficacy” (J Med Chem, 2019).
Active and inactive are the calls of the source. The rule behind the calls is not given here.

Assays:
[1] = test system: CAL-51; experiment: Antiproliferative activity against human CAL51 cells assessed as reduction in cell viability after 3 days by CellTiter-Glo reagent-based luminescent assay; type: functional; conditions: CAL-51, 72 h
[2] = AUC in rat at 10 mg/kg, po; type: ADME, organism-based; conditions: in vivo
Summary of the method: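 Rat oral PK at 10 mg/kg. Compound is given as a solution in CMCT (0.5% CMC/0.25% tween-80) or formulated in 5% TPGS, 10% captisol, 50 mM citrate buffer. Cmax and AUC are recorded.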

[3] = molecular target: T1, Dual specificity protein kinase TTK (Homo sapiens, UniProt P33981); experiment: Inhibition of TTK autophosphorylation in human CAL51 cells by radioimmuno-precipitation assay; type: cell-based
T1 sequence (P33981 whole entry): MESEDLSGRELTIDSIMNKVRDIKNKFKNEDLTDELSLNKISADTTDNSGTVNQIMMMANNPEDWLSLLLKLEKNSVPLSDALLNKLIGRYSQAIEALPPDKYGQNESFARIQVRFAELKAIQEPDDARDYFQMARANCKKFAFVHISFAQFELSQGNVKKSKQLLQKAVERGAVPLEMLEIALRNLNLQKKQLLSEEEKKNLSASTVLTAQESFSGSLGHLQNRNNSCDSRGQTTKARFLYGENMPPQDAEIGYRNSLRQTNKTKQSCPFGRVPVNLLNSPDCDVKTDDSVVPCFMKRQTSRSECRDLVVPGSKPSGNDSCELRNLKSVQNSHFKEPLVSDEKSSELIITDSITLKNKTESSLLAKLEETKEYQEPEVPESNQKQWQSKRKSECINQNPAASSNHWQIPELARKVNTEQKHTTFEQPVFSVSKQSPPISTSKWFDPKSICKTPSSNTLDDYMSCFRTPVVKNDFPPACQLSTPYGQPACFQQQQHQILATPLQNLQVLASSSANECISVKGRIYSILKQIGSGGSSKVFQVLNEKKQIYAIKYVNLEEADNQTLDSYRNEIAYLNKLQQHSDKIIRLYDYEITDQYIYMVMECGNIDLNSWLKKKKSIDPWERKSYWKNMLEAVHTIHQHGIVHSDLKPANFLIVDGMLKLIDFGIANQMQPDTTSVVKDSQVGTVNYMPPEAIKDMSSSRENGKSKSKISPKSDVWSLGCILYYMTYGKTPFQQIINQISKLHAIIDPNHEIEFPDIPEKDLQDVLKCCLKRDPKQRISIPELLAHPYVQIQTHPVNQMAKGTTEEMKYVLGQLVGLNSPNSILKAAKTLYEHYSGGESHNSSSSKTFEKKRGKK

[4] = molecular target: T1, Dual specificity protein kinase TTK; experiment: Inhibition of TTK in human CAL51 cells assessed as decrease in phosphorylated TTK T686 levels after 1 hr by Western blot analysis; type: cell-based
[5] = molecular target: LRRK2 G2019S mutant (Homo sapiens, UniProt Q5S007, G2019S); experiment: Inhibition of recombinant human GST-tagged LRRK2 G2019S mutant catalytic domain (970 to 2527 residues) expressed in baculovirus expression system at 3 uM using LRRKtide as substrate measured after 1 hr by Alexa-fluor-647 ADP tracer-based ADAPTA assay relative to control; conditions: probe LRRKtide
Sequence of LRRK2 G2019S mutant (Q5S007 whole entry G2019S, the tested form may be a part): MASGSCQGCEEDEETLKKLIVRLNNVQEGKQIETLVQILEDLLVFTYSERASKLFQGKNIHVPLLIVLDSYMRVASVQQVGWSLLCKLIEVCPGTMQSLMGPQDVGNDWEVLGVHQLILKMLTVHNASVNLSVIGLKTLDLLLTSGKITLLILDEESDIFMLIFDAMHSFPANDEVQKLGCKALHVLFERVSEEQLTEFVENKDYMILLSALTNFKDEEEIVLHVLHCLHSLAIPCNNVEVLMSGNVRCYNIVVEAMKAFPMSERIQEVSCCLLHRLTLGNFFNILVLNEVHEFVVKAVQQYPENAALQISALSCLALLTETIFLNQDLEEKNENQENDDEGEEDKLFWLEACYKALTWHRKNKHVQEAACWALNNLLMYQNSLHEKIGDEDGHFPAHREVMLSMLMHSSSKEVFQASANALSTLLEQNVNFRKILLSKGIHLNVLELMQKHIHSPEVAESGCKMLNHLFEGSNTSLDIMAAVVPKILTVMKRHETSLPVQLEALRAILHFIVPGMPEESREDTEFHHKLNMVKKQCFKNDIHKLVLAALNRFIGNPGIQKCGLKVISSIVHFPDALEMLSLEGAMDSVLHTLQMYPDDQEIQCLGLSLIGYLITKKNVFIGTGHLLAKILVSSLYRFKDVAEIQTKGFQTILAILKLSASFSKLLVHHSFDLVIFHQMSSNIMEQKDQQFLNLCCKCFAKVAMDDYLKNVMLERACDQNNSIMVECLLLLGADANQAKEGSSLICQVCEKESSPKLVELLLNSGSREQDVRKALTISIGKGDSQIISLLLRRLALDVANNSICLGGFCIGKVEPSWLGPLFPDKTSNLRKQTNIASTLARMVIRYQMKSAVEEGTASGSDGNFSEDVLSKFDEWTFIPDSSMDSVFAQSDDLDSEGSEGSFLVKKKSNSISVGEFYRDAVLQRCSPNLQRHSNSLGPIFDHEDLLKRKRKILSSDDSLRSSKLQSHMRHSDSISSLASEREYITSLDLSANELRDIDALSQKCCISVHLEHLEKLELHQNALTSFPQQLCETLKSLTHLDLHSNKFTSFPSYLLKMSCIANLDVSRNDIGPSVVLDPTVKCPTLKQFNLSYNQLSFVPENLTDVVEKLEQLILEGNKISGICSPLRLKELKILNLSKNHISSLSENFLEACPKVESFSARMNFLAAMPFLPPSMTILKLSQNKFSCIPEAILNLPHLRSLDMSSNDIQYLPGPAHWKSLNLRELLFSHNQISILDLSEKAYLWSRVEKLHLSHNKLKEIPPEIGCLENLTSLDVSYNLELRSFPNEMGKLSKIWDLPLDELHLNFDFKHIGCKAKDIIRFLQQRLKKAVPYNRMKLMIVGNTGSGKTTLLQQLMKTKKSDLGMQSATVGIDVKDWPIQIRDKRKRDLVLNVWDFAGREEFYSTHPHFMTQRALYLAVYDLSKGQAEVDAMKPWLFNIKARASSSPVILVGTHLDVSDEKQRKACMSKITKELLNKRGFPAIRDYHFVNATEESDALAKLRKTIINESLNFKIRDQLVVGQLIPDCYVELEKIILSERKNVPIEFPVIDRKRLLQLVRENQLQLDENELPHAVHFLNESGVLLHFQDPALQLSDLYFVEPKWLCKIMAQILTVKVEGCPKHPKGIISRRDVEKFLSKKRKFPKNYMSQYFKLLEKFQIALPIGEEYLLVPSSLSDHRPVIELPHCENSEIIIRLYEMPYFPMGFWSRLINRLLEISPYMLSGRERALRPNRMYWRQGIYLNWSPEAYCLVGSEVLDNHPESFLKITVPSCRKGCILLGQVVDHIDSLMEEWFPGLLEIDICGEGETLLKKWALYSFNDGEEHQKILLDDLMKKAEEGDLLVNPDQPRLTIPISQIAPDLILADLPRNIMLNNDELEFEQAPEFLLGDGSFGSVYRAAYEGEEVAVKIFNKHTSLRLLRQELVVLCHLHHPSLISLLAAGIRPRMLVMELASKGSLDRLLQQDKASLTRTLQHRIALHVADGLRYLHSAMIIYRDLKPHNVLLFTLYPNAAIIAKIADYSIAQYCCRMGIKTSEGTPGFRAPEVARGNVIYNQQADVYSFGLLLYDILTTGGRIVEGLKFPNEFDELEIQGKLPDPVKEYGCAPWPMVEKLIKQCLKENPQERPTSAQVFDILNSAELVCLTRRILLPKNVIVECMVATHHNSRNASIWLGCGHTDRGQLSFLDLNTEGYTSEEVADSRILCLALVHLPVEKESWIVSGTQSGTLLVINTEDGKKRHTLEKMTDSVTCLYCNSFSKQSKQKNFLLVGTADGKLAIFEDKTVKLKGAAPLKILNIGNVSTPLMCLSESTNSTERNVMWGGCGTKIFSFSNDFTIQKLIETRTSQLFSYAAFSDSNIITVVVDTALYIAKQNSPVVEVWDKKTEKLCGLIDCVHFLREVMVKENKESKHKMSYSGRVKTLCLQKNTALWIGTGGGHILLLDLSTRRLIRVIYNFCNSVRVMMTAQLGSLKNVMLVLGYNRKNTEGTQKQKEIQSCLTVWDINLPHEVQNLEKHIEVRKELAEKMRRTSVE
Summary of the method: (§1)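 Kinase selectivity panel: single-point assessment at 3 µM, n=1.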

[6] = molecular target: Mitogen-activated protein kinase 8 (Homo sapiens, UniProt P45983); experiment: Inhibition of recombinant human full length His-tagged JNK1 expressed in baculovirus expression system at 3 uM by Z'-LYTE assay relative to control; summary of the method: as §1
Sequence of Mitogen-activated protein kinase 8 (P45983 whole entry): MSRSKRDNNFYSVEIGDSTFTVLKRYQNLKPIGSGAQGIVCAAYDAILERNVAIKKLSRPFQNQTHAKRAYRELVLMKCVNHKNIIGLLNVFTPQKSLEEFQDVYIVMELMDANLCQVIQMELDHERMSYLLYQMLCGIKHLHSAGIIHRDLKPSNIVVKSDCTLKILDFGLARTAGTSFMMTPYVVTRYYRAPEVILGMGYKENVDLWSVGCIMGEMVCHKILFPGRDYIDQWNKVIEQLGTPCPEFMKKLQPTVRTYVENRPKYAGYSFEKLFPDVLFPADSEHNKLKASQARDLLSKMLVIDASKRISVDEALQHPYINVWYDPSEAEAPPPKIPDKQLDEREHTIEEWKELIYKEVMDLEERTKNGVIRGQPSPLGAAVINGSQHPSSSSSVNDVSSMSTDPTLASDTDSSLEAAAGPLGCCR

[7] = molecular target: Mitogen-activated protein kinase 10 (Homo sapiens, UniProt P53779); experiment: Inhibition of recombinant human full length N-terminal GST-tagged JNK3 expressed in baculovirus expression system at 3 uM by Z'-LYTE assay relative to control; summary of the method: as §1
Sequence of Mitogen-activated protein kinase 10 (P53779 whole entry): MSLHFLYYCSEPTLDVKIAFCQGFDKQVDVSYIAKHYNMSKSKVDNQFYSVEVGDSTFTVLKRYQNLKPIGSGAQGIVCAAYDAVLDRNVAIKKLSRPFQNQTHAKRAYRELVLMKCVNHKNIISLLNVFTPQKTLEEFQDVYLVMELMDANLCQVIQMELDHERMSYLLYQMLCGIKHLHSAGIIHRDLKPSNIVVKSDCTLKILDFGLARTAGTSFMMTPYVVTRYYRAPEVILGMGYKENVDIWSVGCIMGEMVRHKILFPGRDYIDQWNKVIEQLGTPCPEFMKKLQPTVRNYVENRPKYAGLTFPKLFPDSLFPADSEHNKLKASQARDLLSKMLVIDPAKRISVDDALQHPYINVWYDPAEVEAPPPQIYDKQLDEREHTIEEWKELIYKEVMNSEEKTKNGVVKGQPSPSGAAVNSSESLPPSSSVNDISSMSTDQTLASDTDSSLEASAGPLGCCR

[8] = molecular target: T2, Testis-specific serine/threonine-protein kinase 1 (Homo sapiens) (UniProt Q9BXA7); experiment: Inhibition of recombinant human full length His-tagged TSSK1 expressed in baculovirus expression system at 3 uM by Z'-LYTE assay relative to control; summary of the method: as §1
T2 sequence (whole entry): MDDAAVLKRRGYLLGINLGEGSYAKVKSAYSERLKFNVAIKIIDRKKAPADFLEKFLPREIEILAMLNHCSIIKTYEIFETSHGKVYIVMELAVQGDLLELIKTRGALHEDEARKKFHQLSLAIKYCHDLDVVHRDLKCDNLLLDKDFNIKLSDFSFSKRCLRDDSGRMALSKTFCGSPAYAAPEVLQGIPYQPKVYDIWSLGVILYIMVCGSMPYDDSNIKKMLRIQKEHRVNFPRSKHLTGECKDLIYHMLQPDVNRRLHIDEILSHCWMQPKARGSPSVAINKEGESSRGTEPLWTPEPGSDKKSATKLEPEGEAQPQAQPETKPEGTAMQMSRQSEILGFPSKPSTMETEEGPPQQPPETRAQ

[9] = molecular target: Leukocyte tyrosine kinase receptor (Homo sapiens, UniProt P29376); experiment: Inhibition of recombinant human GST-tagged LTK cytoplasmic domain (450 to 864 residues) expressed in baculovirus expression system at 3 uM by Z'-LYTE assay relative to control; summary of the method: as §1
Sequence of Leukocyte tyrosine kinase receptor (P29376 whole entry, the tested form may be a part): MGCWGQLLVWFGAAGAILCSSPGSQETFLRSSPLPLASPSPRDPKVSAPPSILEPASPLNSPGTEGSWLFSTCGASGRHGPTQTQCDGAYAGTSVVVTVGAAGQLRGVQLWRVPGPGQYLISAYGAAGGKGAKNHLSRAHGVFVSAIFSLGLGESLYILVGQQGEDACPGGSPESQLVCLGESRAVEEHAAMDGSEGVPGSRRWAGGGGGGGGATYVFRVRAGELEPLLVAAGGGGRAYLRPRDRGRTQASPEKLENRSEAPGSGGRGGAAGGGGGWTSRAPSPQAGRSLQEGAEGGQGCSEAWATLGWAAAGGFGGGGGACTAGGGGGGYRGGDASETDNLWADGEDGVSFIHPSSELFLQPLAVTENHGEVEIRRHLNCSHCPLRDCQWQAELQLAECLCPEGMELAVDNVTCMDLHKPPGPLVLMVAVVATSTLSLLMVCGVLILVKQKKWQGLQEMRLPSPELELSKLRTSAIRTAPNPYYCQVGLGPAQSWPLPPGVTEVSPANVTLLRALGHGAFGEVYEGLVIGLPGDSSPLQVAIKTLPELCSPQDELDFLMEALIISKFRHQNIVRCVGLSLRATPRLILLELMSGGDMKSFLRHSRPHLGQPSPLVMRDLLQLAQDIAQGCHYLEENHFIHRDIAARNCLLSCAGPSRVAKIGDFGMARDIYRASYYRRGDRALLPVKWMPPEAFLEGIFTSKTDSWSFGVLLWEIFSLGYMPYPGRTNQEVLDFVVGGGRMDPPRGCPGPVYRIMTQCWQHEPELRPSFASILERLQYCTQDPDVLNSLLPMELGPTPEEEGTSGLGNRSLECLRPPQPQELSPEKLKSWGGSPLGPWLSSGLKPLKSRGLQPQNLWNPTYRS

[10] = species: Homo sapiens; experiment: Selectivity ratio of IC50 for recombinant human full length His-tagged JNK1 expressed in baculovirus expression system to IC50 for inhibition of Kinase Tracer 236 binding to recombinant human full-length GST-tagged TTk expressed in baculovirus expression system
[11] = Cmax in CB17 SCID mouse at 30 mg/kg, po; type: ADME, organism-based; design: dose 30 mg/kg, route oral; conditions: in vivo
Summary of the method: (§2)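 Oral PK in SCID mice at 30 mg/kg. Compound is formulated either in CMCT (0.5% CMC/0.25% tween-80) or in 5% TPGS, 10% captisol, 50 mM citrate buffer, depending on compound. Cmax and AUC are measured.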

[12] = AUC in CB17 SCID mouse at 30 mg/kg, po; type: ADME, organism-based; conditions: in vivo; summary of the method: as §2
[13] = test system: CAL-51; experiment: Antitumor activity against human CAL51 cells xenografted in po dosed CB17 SCID mouse assessed as tumor growth inhibition administered every seven days for 16 days and measured twice per week up to 31 days by caliper method; type: functional, organism-based
Summary of the method: (§3)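 Female CB17 SCID mice, 6-8 weeks old, inoculated subcutaneously with 2×10^6 CAL-51 cells. Oral dosing once weekly (QW) at 30-120 mg/kg, or 30 mg/kg BID QW, for 16 days, against vehicle control. Tumour long and short axes measured twice weekly by digital caliper; volume = width² × length/2. Values are TGI; data are mean ± SEM.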

[14] = test system: CAL-51; experiment: Antitumor activity against human CAL51 cells xenografted in CB17 SCID mouse assessed as tumor growth inhibition at 30 mg/kg, po administered every seven days for 16 days and measured twice per week up to 31 days by caliper method relative to control; type: functional; conditions: CAL-51, po, read-out: TGI; summary of the method: as §3
[15] = test system: Mus musculus; experiment: Inhibition of mitosis in human CAL51 cells xenografted in CB17 SCID mouse assessed reduction in pHH3 ser10 level at 30 mg/kg, po administered as single dose measured after 1 hr by MSD electrochemiluminescent immunoassay; type: functional, organism-based
Summary of the method: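 CB17 SCID mice bearing CAL-51 tumours of 300-500 mm3 given compound orally. At preset time points the mice were euthanised and the tumours dissected and snap-frozen in liquid nitrogen. pHH3 Ser10 or cleaved caspase measured by MSD electrochemiluminescent immunoassay kit. Data are mean ± SEM.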

Compound: C[C@@H](Oc1cc(C(=O)N(C)C)ccc1Nc1nc(O[C@H]2CC[C@@](C)(O)CC2)c2c(Cl)c[nH]c2n1)C(F)(F)F
- IC50 [1]: 0.01 µM
- AUC [2]: 26 to 26.3 µM·h
- IC50 [3]: 0.009 µM
- IC50 [4]: 0.011 µM
- inhibition at 1 h, 3 µM [5]: > 80%
- inhibition [6]: > 80%
- inhibition [7]: > 80%
- inhibition [8]: > 80%
- inhibition [9]: > 80%
- Ratio IC50 [10]: < 100
- Cmax [11]: 5.2 µM
- AUC [12]: 22.5 µM·h
- TGI [13]: Dose-dependent effect
- inhibition in vivo at 30 mg/kg [14]: 59%
- inhibition [15]: Active
